Entries after “also recorded” stand apart in the source; their conditions may differ.
Tests used:
[1] = target: T1, PDI (Homo sapiens, UniProt P07237); experiment: Protein mass spectrometry; format: binding; conditions: 10 μM PDI, 100 μM DTT, 100 μM compound
Method in brief: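 Recombinant human PDI (10 μM) was incubated with 100 μM test compound and 100 μM DTT for 30 min before injection for Q-TOF intact-protein mass spectrometry to detect covalent adducts.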

[2] = system: U−118 MG cells; experiment: Colony formation assay with or without BSO pretreatment; format: cell-based, human; conditions: BSO pretreatment 24 h
Method in brief: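 U-118 MG cells grown in RPMI-1640 with 10% FBS were seeded at 600 cells/well and allowed to attach. Serial dilutions of buthionine sulfoximine were added 24 h later, with pretreatment overnight (24 h per legend), then serial dilutions of test compound. Cells were cultured 10–14 days until colonies formed, stained 1 h with crystal violet/formaldehyde/methanol, washed with water and imaged.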

[3] = target: T2, PDIA1 (Homo sapiens, UniProt P07237); experiment: Glutathione competition in PDI reductase assay; format: biochemical; conditions: 5 mM GSH
[4] = system: U−87 MG cells; experiment: Bromouridine nascent RNA sequencing; format: cell-based, human; conditions: 20 μM, 4 h; GSEA
[5] = system: U−87 MG cells; experiment: MTT growth inhibition assay in U-87 MG cells; format: cell-based; conditions: Homo sapiens, read-out: MTT (% inhibition at 30 μM)
Method in brief: (§1)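 Cells were grown at 37 °C, 5% CO₂ in 10% FBS medium: DMEM for U-87 MG, RPMI-1640 for A-172. Duplicate wells of 3000–5000 cells were attached overnight, then exposed to 30 μM test compound for 72 h. MTT (3 mg/mL) was added for 4 h at 37 °C and formazan dissolved in DMSO before reading A570. Inhibition (%) = [1−(At−Ab)/(Ac−Ab)]×100.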

[6] = system: A-172 cells; experiment: MTT growth inhibition assay in A-172 cells; format: cell-based; conditions: Homo sapiens, A 172, read-out: MTT (% inhibition at 30 μM)
Method in brief: as §1

[7] = target: T2, PDIA1; experiment: PDI reductase assay; format: biochemical
[8] = target: T1, PDI; experiment: Gel-based competition with fluorescent probe PACMA57; format: binding; conditions: 100 μM compound
[9] = target: PDI H256A mutant (Homo sapiens, UniProt P07237, H256A); experiment: PDI reductase assay with H256A mutant; format: biochemical; conditions: Histidine 256 in b′ domain mutated to alanine
Method in brief: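 H256A PDI was made by site-directed mutagenesis, expressed in BL21(DE3) and purified like wild type. Enzyme (0.4 μM or 50 nM) was preincubated with test compound for 1 h at 37 °C in 100 mM sodium phosphate, 2 mM EDTA, 8 μM DTT, pH 7.0. DTT (500 μM; 125 μM for 50 nM enzyme) and 130 μM bovine insulin were added, and reduction proceeded at room temperature. Insulin B-chain aggregation was read at 620 nm, and activity calculated from ΔOD over 60 min (180 min for 50 nM).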

[10] = target: T1, PDI; experiment: Reversibility; format: biochemical; conditions: for PDI activity recovery after 100-fold dilution: 50 μM compound with 40 μM PDI, 3 h at room temperature; for PDI activity recovery after dilution: compound concentrations 10 times that of the protein
[11] = target: T1, PDI; experiment: Thermal shift assay; format: binding; conditions: oxidized PDI; 100 μM compound
[12] = target: T3, PDIA2 (Homo sapiens, UniProt Q13087); experiment: PDI reductase assay with PDIA2; format: biochemical
T3 sequence (Q13087 22-525): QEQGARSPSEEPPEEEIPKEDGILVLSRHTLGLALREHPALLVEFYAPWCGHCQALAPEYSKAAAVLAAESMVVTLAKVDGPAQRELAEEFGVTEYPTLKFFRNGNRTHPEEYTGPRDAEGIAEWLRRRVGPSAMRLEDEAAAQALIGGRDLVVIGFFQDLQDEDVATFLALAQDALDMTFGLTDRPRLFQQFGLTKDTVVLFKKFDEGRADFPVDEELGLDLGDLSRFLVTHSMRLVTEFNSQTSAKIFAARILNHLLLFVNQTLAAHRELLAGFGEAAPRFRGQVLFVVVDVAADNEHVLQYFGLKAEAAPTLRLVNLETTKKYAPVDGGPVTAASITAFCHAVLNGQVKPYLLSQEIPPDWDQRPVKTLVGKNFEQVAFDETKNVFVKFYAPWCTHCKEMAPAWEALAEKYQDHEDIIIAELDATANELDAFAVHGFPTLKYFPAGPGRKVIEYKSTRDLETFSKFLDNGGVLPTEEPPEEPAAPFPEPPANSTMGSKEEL

[13] = target: T4, PDIA3 (Homo sapiens, UniProt P30101); experiment: PDI reductase assay with PDIA3; format: biochemical
T4 sequence (P30101 25-505): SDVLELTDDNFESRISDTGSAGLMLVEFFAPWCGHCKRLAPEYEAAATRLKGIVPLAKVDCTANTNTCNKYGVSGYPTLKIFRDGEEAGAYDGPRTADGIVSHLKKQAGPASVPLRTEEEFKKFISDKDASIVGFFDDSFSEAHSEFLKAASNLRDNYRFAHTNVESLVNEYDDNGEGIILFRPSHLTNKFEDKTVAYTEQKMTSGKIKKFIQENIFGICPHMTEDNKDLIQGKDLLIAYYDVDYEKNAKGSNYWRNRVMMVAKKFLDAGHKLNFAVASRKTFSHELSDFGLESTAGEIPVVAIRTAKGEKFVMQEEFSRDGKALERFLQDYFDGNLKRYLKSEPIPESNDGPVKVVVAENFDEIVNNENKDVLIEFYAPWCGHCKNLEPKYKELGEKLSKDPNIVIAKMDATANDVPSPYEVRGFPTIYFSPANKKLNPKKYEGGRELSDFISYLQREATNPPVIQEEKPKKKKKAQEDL

[14] = target: PDI b′ domain (Homo sapiens, UniProt P07237); experiment: ANS spectral scan; format: binding; conditions: 5 μM PDI, 100 μM compound
Method in brief: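 Recombinant N-terminally His-tagged human PDI, expressed in E. coli BL21(DE3) and Ni-NTA purified, at 5 μM with 100 μM test compound or matching DMSO in TBS for 1 h at 37 °C. ANS then added and incubated 20 min at 25 °C in the dark. Fluorescence spectrum recorded at Ex 370 nm, Em 400–700 nm.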

[15] = target: T1, PDI; experiment: kinact/KI determination in PDI reductase assay with reduced PDI; format: biochemical
[16] = target: serum albumin (Bos taurus, UniProt P02769); experiment: Gel-based binding in cell-free medium with fetal bovine serum; conditions: cell-free medium supplemented with fetal bovine serum
Method in brief: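 Cell-free DMEM, with 10% FBS added, was incubated overnight at 37 °C with 20 μM BODIPY-labelled test compound. Binding to serum albumin was assessed by in-gel imaging of the labelled protein.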

[17] = target: BSA (Bos taurus, UniProt P02769); experiment: Gel-based binding assay with BSA; design: species or system bovine
Method in brief: (§2)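 Each protein at 3.5 µM in CelLytic M buffer was incubated with BODIPY-labelled test compound overnight at room temperature. PDIA1 and PDIA2 are recombinant human; PDIA1 is His-tagged and expressed in E. coli BL21(DE3). Samples were boiled in Laemmli or non-reducing sample buffer, resolved on 10% polyacrylamide gels, and imaged immediately for labelled protein.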

[18] = target: T3, PDIA2; experiment: Gel-based binding assay with recombinant PDIA2; conditions: recombinant protein
Method in brief: as §2

[19] = target: T2, PDIA1; experiment: Gel-based binding assay with recombinant PDIA1; conditions: recombinant protein
Method in brief: as §2

[20] = target: T4, PDIA3; experiment: Gel-based binding assay with recombinant PDIA3; conditions: recombinant protein
Method in brief: as §2

T1 sequence (P07237 18-508): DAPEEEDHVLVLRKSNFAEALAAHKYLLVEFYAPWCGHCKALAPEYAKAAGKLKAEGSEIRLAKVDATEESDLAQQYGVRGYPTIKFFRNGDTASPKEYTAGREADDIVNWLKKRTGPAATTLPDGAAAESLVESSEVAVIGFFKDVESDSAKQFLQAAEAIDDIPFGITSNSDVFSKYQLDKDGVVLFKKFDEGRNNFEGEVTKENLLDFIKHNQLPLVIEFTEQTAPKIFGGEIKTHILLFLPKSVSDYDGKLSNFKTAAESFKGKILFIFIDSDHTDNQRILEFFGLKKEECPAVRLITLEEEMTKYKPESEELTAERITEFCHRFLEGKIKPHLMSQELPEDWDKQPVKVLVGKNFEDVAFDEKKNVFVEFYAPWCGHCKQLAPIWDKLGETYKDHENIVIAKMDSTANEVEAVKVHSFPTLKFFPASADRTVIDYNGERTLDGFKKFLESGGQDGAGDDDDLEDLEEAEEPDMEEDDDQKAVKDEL
T2 sequence (P07237 18-508): as above
PDI b′ domain, sequence (P07237 18-508): as above
serum albumin, sequence (P02769 25-607): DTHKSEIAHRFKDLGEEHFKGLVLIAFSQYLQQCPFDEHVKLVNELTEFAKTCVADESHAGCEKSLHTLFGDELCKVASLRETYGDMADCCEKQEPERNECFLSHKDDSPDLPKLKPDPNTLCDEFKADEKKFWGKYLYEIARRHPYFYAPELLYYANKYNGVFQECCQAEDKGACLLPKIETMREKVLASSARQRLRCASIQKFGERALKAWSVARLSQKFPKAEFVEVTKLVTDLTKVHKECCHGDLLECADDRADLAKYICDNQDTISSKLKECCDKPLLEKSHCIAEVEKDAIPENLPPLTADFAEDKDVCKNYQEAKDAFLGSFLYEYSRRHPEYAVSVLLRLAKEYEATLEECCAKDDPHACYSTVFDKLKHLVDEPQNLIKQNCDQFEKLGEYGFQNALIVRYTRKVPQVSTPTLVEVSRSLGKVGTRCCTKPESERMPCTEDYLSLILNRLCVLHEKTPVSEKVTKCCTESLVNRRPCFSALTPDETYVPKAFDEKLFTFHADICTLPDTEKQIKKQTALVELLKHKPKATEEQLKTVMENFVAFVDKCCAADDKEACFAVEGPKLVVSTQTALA
PDI H256A mutant, sequence (P07237 18-508 H256A): as the sequence (P07237 18-508) above, with H239A counted along it
BSA, sequence (P02769 25-607): as the sequence (P02769 25-607) above

Oc1c(C(c2ccc(F)cc2)N2CCN(C(c3ccc(F)cc3)c3ccc4cncnc4c3O)CC2)ccc2cncnc12 (stereo not shown) [5d dimer]
covalent binding to PDI by mass spectrometry [1]: bound to PDI | potency in colony formation assay, dependence on BSO [2]: more potent and its potency was not dependent on BSO addition | PDI inhibition in the presence of competing glutathione [3]: less sensitive to glutathione competition than the monomer

Oc1c(C(c2ccc(F)cc2)N2CCNCC2)ccc2cncnc12 (stereo not shown) [5d, 7-((4-Fluorophenyl)(piperazin-1-yl)methyl)quinazolin-8-ol]
covalent binding to PDI by mass spectrometry [1]: bound to PDI | potency in colony formation assay, dependence on BSO [2]: more sensitive to BSO addition | PDI inhibition in the presence of competing glutathione [3]: maintained potency

Oc1c(C(c2ccncc2)N2CCCCC2)ccc2ccoc12 (stereo not shown) [5p, 6-(Piperidin-1-yl(pyridin-4-yl)methyl)benzofuran-7-ol]
effect on transcription (gene set enrichment) [4]: upregulates transcription of genes involved in the unfolded protein response | inhibition at 30 µM [5]: 1%

Oc1cc2c(cc1C(c1ccccc1)N1CCCCC1)OCO2 (stereo not shown) [6b, 6-(phenyl(piperidin-1-yl)methyl)benzo[d][1,3]dioxol-5-ol]
inhibition at 30 µM [6]: 17%

Oc1cc2c(cc1C(c1ccc(F)cc1)N1CCCCC1)CCC2 (stereo not shown) [6f, 6-((4-Fluorophenyl)(piperidin-1-yl)methyl)-2,3-dihydro-1H-inden-5-ol]
covalent binding to PDI by mass spectrometry [1]: did not demonstrate covalent binding to PDI | PDI inhibition in the PDI reductase assay (in words) [7]: completely lost activity | competition with PACMA57 for binding to PDI [8]: did not compete with PACMA57 | inhibition at 30 µM [5]: 13%

COc1ccc(C(c2cc3c(cc2O)OCO3)N2CCOCC2)cc1OC (stereo not shown) [AS15]
activity against H256A mutant PDI [9]: retained their activity | PDI activity recovery after 100-fold dilution [10]: did not maintain the characteristics of the high concentration of inhibitor after dilution | PDI activity recovery after dilution [10]: behave like the expected irreversible inhibitor | stabilization of PDI to thermal degradation [11]: did not stabilize PDI to thermal degradation | inhibition of PDIA2 activity [12]: inhibited activity of PDIA2 | inhibition of PDIA3 activity [13]: could also inhibit PDIA3 activity | competition with ANS fluorescence [14]: did not lower the fluorescence of ANS | kinact/KI [15]: 2600 M⁻¹ s⁻¹

Oc1c(C(Nc2ccccn2)c2ccc(Cl)cc2)ccc2cccnc12 (stereo not shown) [CD343]
activity against H256A mutant PDI [9]: retained their activity | PDI activity recovery after 100-fold dilution [10]: did not maintain the characteristics of the high concentration of inhibitor after dilution | PDI activity recovery after dilution [10]: too active at this ratio | stabilization of PDI to thermal degradation [11]: did not stabilize PDI to thermal degradation | inhibition of PDIA2 activity [12]: inhibited activity of PDIA2 | competition with ANS fluorescence [14]: did not lower the fluorescence of ANS

CC1=CC(C)=[N+]2C1=C(c1ccc(NC(=O)c3ccc(C(c4cc5c(cc4O)OCO5)N4CCCCC4)cc3)cc1)c1c(C)cc(C)n1[B-]2(F)F (stereo not shown) [compound 15, N-(4-(5,5-Difluoro-1,3,7,9-tetramethyl-5H-4λ^4,5λ^4-dipyrrolo[1,2-c:2’,1’-f][1,3,2]diazaborinin-10-yl)phenyl)-4-((6-hydroxybenzo[d][1,3]dioxol-5-yl)(piperidin-1-yl)methyl)benzamide]
PDI inhibition in the PDI reductase assay (in words) [7]: did not inhibit PDI activity | binding to serum albumin [16]: bound to serum albumin

CC1=CC(C)=[N+]2C1=C(c1ccc(C(=O)NCCNC(=O)c3ccc(C(c4cc5c(cc4O)OCO5)N4CCCCC4)cc3)cc1)c1c(C)cc(C)n1[B-]2(F)F (stereo not shown) [compound 16]
binding to BSA [17]: bound | binding to PDIA2 [18]: bound | binding to PDIA1 [19]: covalently binds; also recorded: bound | binding to serum albumin [16]: bound to serum albumin | binding to PDIA3 [20]: bound
